Experiments:
Type in all cases: ADME
[1] = biological target: T1, UDP-glucuronosyltransferase 2B15 (Homo sapiens, UniProt P54855); assay: Drug metabolism assessed as recombinant human C-terminal […]-mediated 16-epiestriol-3-glucuronide formation after 15 to 60 mins by Michaelis-Menten equation analysis in presence of UDPGA; details: recombinant enzyme
T1 sequence (P54855 whole entry): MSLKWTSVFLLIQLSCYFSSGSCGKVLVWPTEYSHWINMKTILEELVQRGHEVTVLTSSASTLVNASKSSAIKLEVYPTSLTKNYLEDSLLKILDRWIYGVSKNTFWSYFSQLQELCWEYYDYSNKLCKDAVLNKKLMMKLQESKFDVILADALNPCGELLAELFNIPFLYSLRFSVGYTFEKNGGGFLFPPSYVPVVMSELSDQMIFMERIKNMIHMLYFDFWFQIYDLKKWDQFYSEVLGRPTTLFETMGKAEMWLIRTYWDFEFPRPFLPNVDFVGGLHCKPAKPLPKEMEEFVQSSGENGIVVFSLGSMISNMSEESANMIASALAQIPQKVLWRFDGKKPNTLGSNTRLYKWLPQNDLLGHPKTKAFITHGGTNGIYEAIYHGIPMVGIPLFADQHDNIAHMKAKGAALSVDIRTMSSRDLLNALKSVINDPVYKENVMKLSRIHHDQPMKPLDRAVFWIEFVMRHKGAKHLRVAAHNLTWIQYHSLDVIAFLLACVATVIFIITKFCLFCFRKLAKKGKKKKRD

Liver microsome = assay: Drug metabolism in human liver microsomes assessed as 16-epiestriol-3-glucuronide formation after 15 to 60 mins by Michaelis-Menten equation analysis in presence of UDPGA
In short: (§1)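 Pooled human liver microsomes (30 donors), 0.5 or 10 µg, with alamethicin at 5% of total protein. Incubated with 50 mM phosphate pH 7.4, 10 mM MgCl₂, 5 mM UDPGA and 10% DMSO for 15–60 min at 37°C. Each glucuronide regioisomer quantified by HPLC, in triplicate, with substrate consumption at or below 10%.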

[2] = Drug metabolism in human intestine microsomes assessed as 16-epiestriol-3-glucuronide formation after 15 to 60 mins by Michaelis-Menten equation analysis in presence of UDPGA
In short: as §1, with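 “intestine” for “liver”, “(6” for “(30”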

[3] = biological target: T2, UDP-glucuronosyltransferase 1A1 (Homo sapiens, UniProt P22309); assay: Drug metabolism assessed as recombinant human C-terminal His-tagged UGT1A1-mediated estradiol-3-glucuronide formation at 200 uM after 15 to 60 mins by HPLC analysis in presence of UDPGA; details: recombinant enzyme
T2 sequence (P22309 whole entry): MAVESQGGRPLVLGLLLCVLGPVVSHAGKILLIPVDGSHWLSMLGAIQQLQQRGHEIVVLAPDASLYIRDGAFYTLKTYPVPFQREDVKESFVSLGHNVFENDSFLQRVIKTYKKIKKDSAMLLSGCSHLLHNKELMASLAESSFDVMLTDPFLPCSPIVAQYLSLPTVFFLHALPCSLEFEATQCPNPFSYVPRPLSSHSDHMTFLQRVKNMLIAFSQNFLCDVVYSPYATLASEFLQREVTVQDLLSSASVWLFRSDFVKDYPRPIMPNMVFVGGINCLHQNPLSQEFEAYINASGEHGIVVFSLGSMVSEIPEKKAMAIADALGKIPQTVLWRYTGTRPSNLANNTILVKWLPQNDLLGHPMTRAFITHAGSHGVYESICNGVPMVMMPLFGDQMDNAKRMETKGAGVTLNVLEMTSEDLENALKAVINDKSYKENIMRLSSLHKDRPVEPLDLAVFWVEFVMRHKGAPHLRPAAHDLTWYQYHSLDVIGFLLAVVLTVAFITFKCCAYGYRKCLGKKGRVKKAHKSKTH
In short: (§2)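 Screening at a single substrate concentration of 200 μM, in triplicate. The reaction used 5 or 50 µg of UGT-enriched insect cell membranes in 50 mM phosphate pH 7.4 with 10 mM MgCl₂ and 5 mM UDPGA, 10% final DMSO. Incubation was 15–60 min at 37°C. Perchloric acid stopped the reaction and supernatants were analysed by HPLC. Controls lacked UDPGA. Rates were normalized to relative UGT expression level.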

[4] = biological target: T3, UDP-glucuronosyltransferase 2A1 (Homo sapiens, UniProt P0DTE4); assay: Drug metabolism assessed as recombinant human C-terminal His-tagged UGT2A1-mediated estradiol-3-glucuronide/estradiol-17-glucuronide formation at 200 uM after 15 to 60 mins by HPLC analysis in presence of UDPGA; details: recombinant enzyme; in short: as §2
T3 sequence (P0DTE4 whole entry): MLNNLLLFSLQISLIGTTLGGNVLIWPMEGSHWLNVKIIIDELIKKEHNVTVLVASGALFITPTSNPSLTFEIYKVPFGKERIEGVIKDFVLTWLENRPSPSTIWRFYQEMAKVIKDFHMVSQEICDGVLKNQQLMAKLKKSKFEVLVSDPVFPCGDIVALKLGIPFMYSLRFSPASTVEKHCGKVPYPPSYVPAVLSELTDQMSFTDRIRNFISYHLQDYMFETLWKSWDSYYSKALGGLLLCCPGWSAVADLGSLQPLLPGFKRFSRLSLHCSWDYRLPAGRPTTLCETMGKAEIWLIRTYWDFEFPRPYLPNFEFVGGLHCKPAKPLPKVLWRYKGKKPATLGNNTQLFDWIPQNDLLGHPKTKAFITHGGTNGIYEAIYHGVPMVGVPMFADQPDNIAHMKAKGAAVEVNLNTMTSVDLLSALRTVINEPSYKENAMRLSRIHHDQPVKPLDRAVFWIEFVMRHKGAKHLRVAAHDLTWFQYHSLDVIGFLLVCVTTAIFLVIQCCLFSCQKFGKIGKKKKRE

[5] = biological target: UDP-glucuronosyltransferase 1A10 (Homo sapiens, UniProt Q9HAW8, F93G); assay: Drug metabolism assessed as human UGT1A10 F93G mutant-mediated estradiol-3-glucuronide formation at 200 uM after 15 to 60 mins by HPLC analysis in presence of UDPGA; in short: as §2
Sequence of UDP-glucuronosyltransferase 1A10 (Q9HAW8 26-530 F93G limits assumed): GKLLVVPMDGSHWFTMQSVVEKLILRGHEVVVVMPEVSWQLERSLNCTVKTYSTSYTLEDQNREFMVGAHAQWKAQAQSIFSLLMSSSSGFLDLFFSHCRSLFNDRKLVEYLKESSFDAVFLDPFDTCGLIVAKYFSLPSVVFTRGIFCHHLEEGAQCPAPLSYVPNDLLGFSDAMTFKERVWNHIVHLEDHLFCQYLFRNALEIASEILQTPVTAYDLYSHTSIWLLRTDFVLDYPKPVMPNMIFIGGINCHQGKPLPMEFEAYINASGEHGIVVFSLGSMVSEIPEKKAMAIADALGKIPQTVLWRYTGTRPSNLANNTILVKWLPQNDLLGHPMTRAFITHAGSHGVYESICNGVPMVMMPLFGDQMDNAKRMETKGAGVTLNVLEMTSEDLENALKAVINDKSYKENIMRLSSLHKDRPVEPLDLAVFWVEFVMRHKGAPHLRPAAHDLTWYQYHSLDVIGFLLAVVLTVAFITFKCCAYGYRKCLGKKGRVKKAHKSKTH

[6] = Drug metabolism in human intestine microsomes assessed as estriol-3-glucuronide formation after 15 to 60 mins by Michaelis-Menten equation analysis in presence of UDPGA
In short: as §1, with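 “intestine” for “liver”, “(6” for “(30”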

[7] = biological target: T3, UDP-glucuronosyltransferase 2A1; assay: Drug metabolism assessed as recombinant human C-terminal His-tagged UGT2A1-mediated 17-epiestriol-17-glucuronide formation at 5 mg after 5 hrs by NMR spectroscopic analysis in presence of UDPGA
[8] = biological target: T3, UDP-glucuronosyltransferase 2A1; assay: Drug metabolism assessed as recombinant human C-terminal His-tagged UGT2A1-mediated 17-epiestriol-17-glucuronide formation at 200 uM after 15 to 60 mins by HPLC analysis in presence of UDPGA; details: recombinant enzyme; in short: as §2
[9] = Drug metabolism in human intestine microsomes assessed as 17-epiestriol-16-glucuronide formation after 15 to 60 mins by Michaelis-Menten equation analysis in presence of UDPGA
In short: as §1, with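 “intestine” for “liver”, “(6” for “(30”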

Q: For `C[C@]12CC[C@@H]3c4ccc(O)cc4CC[C@H]3[C@@H]1C[C@H](O)[C@@H]2O` [EPIESTRIOL], which Drug metabolism [1] is on record?
A: Its Drug metabolism is 0.5 pmol/min/mg.

Q: What about the Km (Liver microsome) of the same compound?
A: The Km was 2380 µM.

Q: What about the Vmax (Liver microsome) of the same compound?
A: Its Vmax is 569 pmol/min/mg.

Q: And the Km [2]?
A: The Km was 50 µM.

Q: What about the Vmax [2] of the same compound?
A: Its Vmax is 4111 pmol/min/mg.

Q: Which results are given for `C[C@]12CC[C@@H]3c4ccc(O)cc4CC[C@H]3[C@@H]1CC[C@@H]2O` [ESTRADIOL]?
A: Drug metabolism [3]: metabolite_detected; Drug metabolism [4]: metabolite_detected; Drug metabolism [5]: metabolite_detected

Q: With `C[C@]12CC[C@@H]3c4ccc(O)cc4CC[C@H]3[C@@H]1C[C@@H](O)[C@@H]2O` [ESTRIOL] as the compound, how does the Km [6] read?
A: The Km was 75 µM.

Q: What about the Vmax [6] of the same compound?
A: Its Vmax is 839 pmol/min/mg.

Q: What does the source list for `C[C@]12CC[C@@H]3c4ccc(O)cc4CC[C@H]3[C@@H]1C[C@@H](O)[C@H]2O`?
A: Drug metabolism [7]: metabolite_detected; Drug metabolism [8]: metabolite_detected; Km [9]: 820 µM; Vmax [9]: 266 pmol/min/mg
